Screening data as filed in PubChem BioAssay.
This is a sample that favours compounds with a hit; in the whole collection about 2.2% have one here.
PGC1a acetyl inh: modulators of PGC1a acetylation; inhibition, % at 15.6 µM; U2OS PGC1a acetylation, AlphaScreen anti-acetyl-lysine; with virally co-expressed GCN5 acetyltransferase; 0.17% of 350,000 active; AID 651687;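 active = every replicate shows inhibition of at least 40%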;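 note: 0% = neutral control wells and 100% = positive control wells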
FGF22 binding: binders of recombinant human FGF22 by thermal shift. SYPRO orange fluorescence; percent of sucrose octasulfate shift, DMSO zero. Q9HCT0. 1.5% of 340,000 active. activity (Tm shift, normalised), % at 9.99 µM. AID 651658;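 active = mean Tm shift, scaled 0 neutral to 100 positive control, at about 1.3% or above, every replicate too, limit read from the data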
SIRT5 block: inhibitors of human sirtuin-5 desuccinylase; Q9NXA8; Purified SirT5, succinyl-peptide AMC, trypsin-coupled fluorescence; inhibition, % at 15 µM; 1.1% of 330,000 active; AID 652115; in the data active = inhibition above about 15%
Target sequence (Q9NXA8 whole entry, looked up): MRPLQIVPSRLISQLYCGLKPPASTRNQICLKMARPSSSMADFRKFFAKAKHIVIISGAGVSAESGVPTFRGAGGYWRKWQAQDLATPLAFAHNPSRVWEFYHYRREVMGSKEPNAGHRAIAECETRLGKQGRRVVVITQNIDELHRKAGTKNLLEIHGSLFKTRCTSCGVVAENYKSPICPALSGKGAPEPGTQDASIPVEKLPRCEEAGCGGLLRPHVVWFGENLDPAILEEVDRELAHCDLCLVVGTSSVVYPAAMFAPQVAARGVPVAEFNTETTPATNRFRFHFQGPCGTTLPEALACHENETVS
ERAP1 HTS inh: blocks human ERAP1 aminopeptidase activity; Q9NZ08; recombinant ERAP1, Leu-AMC fluorescence, 60 min; inhibition, % at 10.7 µM; 0.15% of 340,000 active; AID 652197;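 active = mean replicate inhibition of at least 30%, or all replicates individually reaching that 30% level; inactive = mean below 30% and not every replicate reaching it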;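 note: 0% = neutral control wells and 100% = L-leucinethiol positive control wells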
FN deposition inh: fibronectin deposition inhibition; AH1F fibroblasts, Alexa488-fibronectin deposition fluorescence, overnight; inhibition, % at 12.6 µM; AID 743247; 0.086% of 350,000 active;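 active = mean inhibition across replicates of 30% or more, regardless of how many single replicates reach that level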;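 note: positive control wells lacked labelled fibronectin entirely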
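Schedule: 1 h cell adhesion before compound, then overnight fibronectin incubation; test system: AH1F fibroblast monolayer depositing Alexa488-labelled fibronectin into matrix; quantity: 10000 AH1F cells per well; probe or stimulus: fluorescent fibronectin at 24 nM final; signal: fluorescence, ex 485 nm, em 525 nm; evaluation: percent inhibition as loss of matrix-bound fibronectin fluorescence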
* = called active by the depositor; . = no result shown.

SMILES	PGC1a acetyl inh	FGF22 binding	SIRT5 block	ERAP1 HTS inh	FN deposition inh
C[C@@H]1CN([C@@H](C)CO)C(=O)c2ccccc2-c2ccccc2CO[C@@H]1CN(C)Cc1ccccc1C(F)(F)F	-22	0	12	-3	-25
O=C(C[C@@H]1C=C[C@H](NC(=O)CC2CC2)[C@@H](CO)O1)NCC(F)(F)F	-2	0	7	-2	0
Cc1cc(C)n(-c2nnc(C)n2/N=C/c2ccc(O)cc2)n1	2	0	18*	-4	-6
O=C(CN1CCOCC1)N[C@H]1CC[C@@H](CCNC(=O)C2CCCCC2)O[C@H]1CO	17	0	0	-4	-8
O=C(CCn1cnc2ccccc21)N/N=C/c1ccccc1O	-2	0	-5	3	-6
C[C@@H]1CN([C@@H](C)CO)C(=O)Cc2cc(NC(=O)Cc3ccccc3)ccc2O[C@@H]1CN(C)S(=O)(=O)c1cn(C)cn1	3	0	.	.	.
CO[C@@H]1CN(C)C(=O)c2cc(NC(=O)c3ccc(F)cc3)ccc2OC[C@@H](C)N(C(=O)CN(C)C)C[C@H]1C	0	.	-3	6	-9
Cc1nnc(SCC(=O)N2CCN(C(=O)c3ccco3)CC2)n1-c1ccccc1	16	43*	-13	3	10
COc1ccc(NC(=O)Nc2ccc3c(c2)C(=O)N(C)C[C@@H](OC)[C@H](C)CN[C@@H](C)CO3)cc1	2	.	.	.	-1
O=C(NCC[C@@H]1CC[C@H](NC(=O)C2CCCCC2)[C@H](CO)O1)c1cnccn1	-7	0	1	0	-6
CN(NS(=O)(=O)c1ccc(Cl)cc1)c1nc(C(F)(F)F)nc2ccccc12	.	44*	2	-2	23
COC(=O)c1ccccc1NC(=O)COC(=O)[C@H](C)NC(N)=O	-6	44*	-1	-4	0
O=C(COC(=O)c1cc(Cl)ccc1[N+](=O)[O-])Nc1cccc2ccccc12	.	0	-3	3	5
O=C(C[C@H]1C[C@H]2c3cc(NC(=O)C4CCC4)ccc3O[C@H]2[C@H](CO)O1)NCCN1CCCCC1	5	0	35*	1	-3
Fc1ccc(NC(=S)NCc2ccccn2)cc1	-12	.	.	.	.
CC(=Cc1ccccc1)C=C1SC(=S)N(CCCC(=O)Nc2ccc(C(=O)O)cc2)C1=O	.	0	27*	.	-6
C[C@H]1CN([C@@H](C)CO)C(=O)c2cc(NS(=O)(=O)c3ccccc3)ccc2O[C@@H]1CN(C)S(=O)(=O)c1ccc(Cl)cc1	-23	.	.	.	.
N#CCCn1nc(-c2ccc(Br)cc2)cc1Nc1ccccc1NC(=O)C(F)(F)F	.	2.5*	0	-1	12
O=C(Nc1ccc(Br)cc1F)C1CCCN(S(=O)(=O)c2cnc[nH]2)C1 (stereo not given)	5	2.0*	.	-1	-8
CCCC12CN3CC(C)(CN(C1)C3c1ccc([N+](=O)[O-])o1)C2=O (stereo not given)	8	0	4	3	5
Cc1ccc(C(C)C)c(OCCCCN2CCNCC2)c1	-19	0	18*	-2	-3
CCn1nnc(NC(=O)c2ccc([N+](=O)[O-])o2)n1	.	43*	.	-2	.
COCC(=O)N1CC2(CN(Cc3nccs3)C2)c2c(n(C)c3cc(OC)ccc23)[C@@H]1CO	6	0	.	.	.
COc1ccc(CNC(=O)c2nc(S(=O)(=O)Cc3ccccc3)ncc2Cl)cc1	-3	0	21*	-2	29
CC(C)NC(=O)Nc1cccc2c1O[C@@H](CN(C)S(=O)(=O)c1ccc(F)cc1)[C@@H](C)CN([C@@H](C)CO)C2=O	14	0	1	1	-7
SMILES	PGC1a acetyl inh	FGF22 binding	SIRT5 block	ERAP1 HTS inh	FN deposition inh
CCCC#Cc1ccc2c(c1)O[C@H](CN(C)C(=O)C1CCC1)[C@H](C)CN([C@@H](C)CO)S2(=O)=O	3	0	1	2	1
Cc1noc(C)c1S(=O)(=O)Nc1ccc2c(c1)C(=O)N([C@H](C)CO)C[C@@H](C)[C@@H](CN(C)Cc1ccc(C(=O)O)cc1)OCCCC[C@H](C)O2	-7	1.3*	-4	0	-7
CC(C)NC(=O)Nc1cccc2c1O[C@H](CN(C)C(=O)Nc1cccc3ccccc13)[C@@H](C)CN([C@@H](C)CO)C2=O	1	0	3	0	.
CC(=O)N1[C@@H]2c3ccc(/C=C/c4ccccc4)c(=O)n3C[C@H]1[C@H](CO)[C@H]2C(=O)N(C)C	.	0	-99	91*	.
Cc1ccc(C(NC(=O)N2CCCC2)C(Cl)Cl)cc1F (stereo not given)	2	44*	1	3	4
C[C@H]1CN([C@@H](C)CO)C(=O)c2cc(NC(=O)Nc3ccc(C(F)(F)F)cc3)ccc2O[C@H]1CN(C)Cc1ccncc1	7	0	3	-3	.
CCCCn1c(N)c(N(CCC(C)C)C(=O)c2ccc3c(c2)OCO3)c(=O)[nH]c1=O	-18	0	0	-1	.
